ChEMBL document CHEMBL1153348, “Semi-synthetic analogs of pinitol as potential inhibitors of TNF-alpha cytokine expression in human neutrophils” (2009)
Calls of active or inactive are those of the source. No cut-off for these calls is given here.

System: not listed separately
Test: Antiinflammatory activity in human neutrophils assessed as inhibition of LPS-induced intracellular TNFalpha expression at 1 ug/mL after 3 hrs by flow cytometry
Assay type: functional, Neutrophil
Parameters: scale not given: the % may be the effect or the level left
How it was run: (§1)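 Neutrophils were isolated from human blood: spun at 250g for 20 min, and the platelet-rich layer was discarded. The lower layer was spun at 1800g, and the buffy coat was layered on histopaque and spun at 700g. RBCs were lysed and the cells washed with PBS. Cells were given LPS plus compound for 3 h in a CO2 incubator, permeabilised, stained 30 min in the dark with conjugated anti-TNF-α mAb, and read by flow cytometry.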

First: CO[C@H]1[C@H](OC(=O)C(C)C)[C@H]2OC(C)(C)O[C@H]2[C@@H]2OC(C)(C)O[C@H]12
Second: CO[C@H]1[C@H](OC(C)=O)[C@H]2OC(C)(C)O[C@H]2[C@@H]2OC(C)(C)O[C@H]12
The Activity of the first is lower: 20.65% for the first, 42.58% for the second.

First: CO[C@H]1[C@H](OC(C)=O)[C@@H](OC(C)=O)[C@@H](OC(C)=O)[C@H](O)[C@@H]1OC(C)=O
Second: CO[C@@H]1[C@@H](OC(C)=O)[C@@H](OC(C)=O)[C@H](O)[C@H](OC(C)=O)[C@H]1OC(C)=O
The Activity of the first is lower: 1.14% for the first, 33.46% for the second.

First: CO[C@@H]1[C@@H](OC(=O)c2ccccc2)[C@@H](OC(=O)c2ccccc2)[C@H](OC(=O)c2ccccc2)[C@H](OC(=O)c2ccccc2)[C@H]1OC(=O)c1ccccc1
Second: CO[C@@H]1[C@@H](OC(C)=O)[C@@H](OC(C)=O)[C@H](OC(C)=O)[C@H](OC(C)=O)[C@H]1OC(C)=O
The Activity of the first is higher: 51.71% for the first, 33.46% for the second.

First: CCCC(=O)O[C@@H]1[C@@H](O)[C@@H](O)[C@H](O)[C@H](O)[C@H]1OC
Second: CCC(=O)O[C@@H]1[C@@H](O)[C@@H](O)[C@H](O)[C@H](O)[C@H]1OC
The Activity of the first is lower: 8.36% for the first, 20.91% for the second.

First: CCO[C@H]1[C@H](OC)[C@H]2OC(C)(C)O[C@H]2[C@@H]2OC(C)(C)O[C@H]12
Second: CO[C@H]1[C@H](OC)[C@H]2OC(C)(C)O[C@H]2[C@@H]2OC(C)(C)O[C@H]12
The Activity of the first is higher: 38.4% for the first, 33.33% for the second.

First: C=CCO[C@@H]1[C@@H](O)[C@@H](O)[C@H](O)[C@H](O)[C@H]1OC
Second: CCO[C@@H]1[C@@H](O)[C@@H](O)[C@H](O)[C@H](O)[C@H]1OC
The Activity of the first is lower: 29.65% for the first, 36.5% for the second.

First: CO[C@@H]1[C@@H](O)[C@@H](O)[C@H](O)[C@H](O)[C@H]1OC(C)=O
Second: CO[C@@H]1[C@@H](O)[C@@H](O)[C@H](O)[C@H](O)[C@H]1OC(=O)C(C)C
The Activity of the first is lower: 2.28% for the first, 17.85% for the second.

First: CCC(=O)O[C@H]1[C@H](OC(=O)CC)[C@H](OC(=O)CC)[C@@H](OC)[C@H](OC(=O)CC)[C@H]1OC(=O)CC
Second: CCCC(=O)O[C@H]1[C@H](OC(=O)CCC)[C@H](OC(=O)CCC)[C@@H](OC)[C@H](OC(=O)CCC)[C@H]1OC(=O)CCC
The Activity of the first is lower: 30.79% for the first, 52.47% for the second.

Going from `CO[C@H]1C(=O)[C@H]2OC(C)(C)O[C@H]2[C@@H]2OC(C)(C)O[C@@H]21` to `CO[C@H]1[C@H](O)[C@H]2OC(C)(C)O[C@H]2[C@@H]2OC(C)(C)O[C@@H]21`, the Activity falls from 50.57% to 13.09%.

Compared with `CO[C@H]1[C@H](Cl)[C@H]2OC(C)(C)O[C@H]2[C@@H]2OC(C)(C)O[C@@H]21`, `C=CCO[C@H]1[C@H](OC)[C@H]2OC(C)(C)O[C@H]2[C@@H]2OC(C)(C)O[C@H]12` is lower in Activity: 37.64% for the first, 34.98% for the second.

Compared with `CCCC(=O)O[C@H]1[C@H](OC)[C@H]2OC(C)(C)O[C@H]2[C@@H]2OC(C)(C)O[C@H]12`, `CCC(=O)O[C@H]1[C@H](OC)[C@H]2OC(C)(C)O[C@H]2[C@@H]2OC(C)(C)O[C@H]12` is lower in Activity: 39.54% for the first, 32.14% for the second.

First: CO[C@H]1[C@H](O)[C@@H](O)[C@@H](O)[C@H](O)[C@@H]1O [METHYLINOSITOL]
Second: CO[C@@H]1[C@@H](O)[C@@H](O)[C@H](O)[C@H](O)[C@H]1OC
The Activity of the first is lower: 30.03% for the first, 39.16% for the second.

System: not listed separately
Test: Antiinflammatory activity in human neutrophils assessed as inhibition of LPS-induced intracellular TNFalpha expression at 10 ug/mL after 3 hrs by flow cytometry
Assay type: functional, Neutrophil
Parameters: scale not given: the % may be the effect or the level left
How it was run: as §1

Compound `COc1ccc(C2CNC(=O)C2)cc1OC1CCCC1` (stereo not drawn) [ROLIPRAM] has an Activity of 52.85%.

System: Neutrophil (Homo sapiens)
Test: Antiinflammatory activity in human neutrophils assessed as inhibition of LPS-induced intracellular TNFalpha expression

In the case of `CO[C@@H]1[C@@H](OC(=O)c2ccccc2)[C@@H](OC(=O)c2ccccc2)[C@H](OC(=O)c2ccccc2)[C@H](OC(=O)c2ccccc2)[C@H]1OC(=O)c1ccccc1`, the Activity is reported as “Active”.
For `CO[C@H]1C(=O)[C@H]2OC(C)(C)O[C@H]2[C@@H]2OC(C)(C)O[C@@H]21`, the Activity was “Active”.
For `CCCC(=O)O[C@H]1[C@H](OC(=O)CCC)[C@H](OC(=O)CCC)[C@@H](OC)[C@H](OC(=O)CCC)[C@H]1OC(=O)CCC`, the Activity was “Active”.
